The format of data set [1] is in vivo. As to conditions: rat, plasma, iv, 20 nmol/kg. The procedure, abridged: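 Sprague–Dawley rats (200–300 g) were dosed at 20 nmol/kg i.v. or s.c. Blood (200 µL) was drawn at 2, 6, 10, 24, 30 and 48 h, processed to plasma, extracted and analysed by UPLC-MS. Quantification used a calibration curve from spiked plasma, and parameters came from non-compartmental analysis. Groups were n = 4 for s.c., and n = 3 or 1 for i.v.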

Data set [2] in a line: PET imaging of 89Zr tracer, 17 MBq/kg. Type of data set: in vivo, rat. A digest of the protocol: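 Sprague–Dawley rats (200–300 g) received the 89Zr tracer (formulated at 5 MBq/nmol) i.v. or s.c. at 17 MBq/kg (3 nmol/kg). They were PET-imaged under 2–3% isoflurane/O2 at 4, 8, 24, 72 and 168 h, with a 350–650 keV window. Scans ran 15 min (4, 8 h), 20 min (24 h), 30 min (72 h) and 60 min (168 h), followed by a 323 s Co-57 transmission scan for attenuation correction. Images were decay-corrected to injection and reported as %ID/g.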

For data set [3] the following is noted: in rats; cited from earlier work.
For data set [4] the following is noted: after i.v. administration; cited from earlier work.

Like-named read-outs stand apart in the source and are kept apart here.

The values below come from paper PMC9380726 (ACS Pharmacology & Translational Science, 2022).

In general, half-life refers to the time in which the quantity being followed falls by half. For the compound `CC[C@H](C)[C@H](NC(=O)[C@H](Cc1ccccc1)NC(=O)[C@H](CCC(=O)O)NC(=O)[C@H](CCCNC(=N)N)NC(=O)[C@H](C)NC(=O)[C@H](C)NC(=O)[C@H](CCC(N)=O)NC(=O)[C@H](CCC(=O)O)NC(=O)[C@H](CCC(=O)O)NC(=O)[C@H](CC(C)C)NC(=O)[C@H](Cc1ccc(O)cc1)NC(=O)[C@H](CO)NC(=O)[C@H](CO)NC(=O)[C@@H](NC(=O)[C@H](CC(=O)O)NC(=O)[C@H](CO)NC(=O)[C@@H](NC(=O)[C@H](Cc1ccccc1)NC(=O)[C@@H](NC(=O)CNC(=O)[C@H](CCC(=O)O)NC(=O)[C@H](C)NC(=O)CCc1c[nH]cn1)[C@@H](C)O)[C@@H](C)O)C(C)C)C(=O)N[C@@H](C)C(=O)N[C@@H](Cc1c[nH]c2ccccc12)C(=O)N[C@@H](CC(C)C)C(=O)N[C@H](C(=O)N[C@@H](CCCNC(=N)N)C(=O)NCC(=O)N[C@@H](CCCNC(=N)N)C(=O)N[C@@H](CCCCNC(=O)COCCOCCNC(=O)COCCOCCNC(=O)CC[C@H](NC(=O)CCCCCCCCCCCCCCCCC(=O)O)C(=O)O)C(=O)NCC(=O)NCC(=O)N[C@@H](CO)C(=O)N[C@@H](CCCCNc1c(NCCCCCN(O)C(=O)CCC(=O)NCCCCCN(O)C(=O)CCC(=O)NCCCCCN(O)C(C)=O)c(=O)c1=O)C(=O)O)C(C)C` [compound 2], in data set [1], the half-life was 8.4 h.
Broadly, the tissue uptake is the share of the injected amount in each gram of the tissue. For the compound `CC[C@H](C)[C@H](NC(=O)[C@H](Cc1ccccc1)NC(=O)[C@H](CCC(=O)O)NC(=O)[C@H](CCCNC(=N)N)NC(=O)[C@H](C)NC(=O)[C@H](C)NC(=O)[C@H](CCC(N)=O)NC(=O)[C@H](CCC(=O)O)NC(=O)[C@H](CCC(=O)O)NC(=O)[C@H](CC(C)C)NC(=O)[C@H](Cc1ccc(O)cc1)NC(=O)[C@H](CO)NC(=O)[C@H](CO)NC(=O)[C@@H](NC(=O)[C@H](CC(=O)O)NC(=O)[C@H](CO)NC(=O)[C@@H](NC(=O)[C@H](Cc1ccccc1)NC(=O)[C@@H](NC(=O)CNC(=O)[C@H](CCC(=O)O)NC(=O)[C@H](C)NC(=O)CCc1c[nH]cn1)[C@@H](C)O)[C@@H](C)O)C(C)C)C(=O)N[C@@H](C)C(=O)N[C@@H](Cc1c[nH]c2ccccc12)C(=O)N[C@@H](CC(C)C)C(=O)N[C@H](C(=O)N[C@@H](CCCNC(=N)N)C(=O)NCC(=O)N[C@@H](CCCNC(=N)N)C(=O)N[C@@H](CCCCNC(=O)COCCOCCNC(=O)COCCOCCNC(=O)CC[C@H](NC(=O)CCCCCCCCCCCCCCCCC(=O)O)C(=O)O)C(=O)NCC(=O)NCC(=O)N[C@@H](CO)C(=O)N[C@@H](CCCCNc1c(NCCCCCN(O)C(=O)CCC(=O)NCCCCCN(O)C(=O)CCC(=O)NCCCCCN(O)C(C)=O)c(=O)c1=O)C(=O)O)C(C)C` [[89Zr]2, metal not drawn], in data set [2] (PET, s.c., after 168 h), the “initial dose trapped in the subcutis” value came out at 10%. In data set [2] (rat, kidney, iv, 3 nmol/kg, total radioactivity), the tissue uptake at 168 h is about 7 %ID/g.
For the compound semaglutide, the plasma metabolite exposures in data set [3] is listed as 1–7%. Further, the half-life in data set [4] is 7 to 12 h.
